Screening results deposited in PubChem by several laboratories.
STAT1 act-1: activators of IFN-gamma induced STAT1 signaling; NIH 3T3 STAT1-luciferase reporter, luminescence; 100% = IFN-gamma alone, no compound; activation (% of control), % at 5.5 µM; hit rate 2.6% among 200,000;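 active = activation above the screen-wide mean activation plus 3 SD, cut at about 130% in these data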;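 note: raw ratio to IFN-gamma control signal so 100% means no change and 0% no light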
NF-kB expr up: compounds increasing NF-kB expression in human neuronal cells; NF-kB reporter expression; active compounds read high; AID 1239; fold change at 12.5 µM; hit rate 1.6% among 190,000; in the data active = fold change above about 3.3
STAT3 blocker: STAT3 signaling inhibition. hit rate 0.89% among 190,000. AID 862. inhibition, % at 5.5 µM. U3A cells, IL-6 STAT3-luciferase reporter, luminescence; host cell line lacks STAT1;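 active = inhibition above the mean inhibition across all screened compounds plus 3 SD, cut at about 44% in these data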;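 note: 0% = DMSO only wells and 100% = 100 µM nifuroxazide control wells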
STAT3 act-1: STAT3 signaling activation; U3A cells, IL-6 STAT3-luciferase reporter, luminescence; 100% = signal with IL-6 EC80 alone; activation (% of control), % at 5.6 µM; hit rate 0.91% among 190,000;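 active = activation above the screen-wide mean of compound activation plus 3 SD, cut at about 130% in these data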;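 note: 0% = background luminescence of wells with medium and substrate only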
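Material: human STAT1-deficient U3A cells with stable STAT3-luciferase reporter / Probe or stimulus: IL-6 stimulus at 33 ng/mL final / Schedule: 1 h compound pre-exposure, 6 h IL-6 stimulation, 37 °C / Technique: luminescence / Read-out basis: percent of IL-6-only median luminescence / Control set: IL-6-only high control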
APP 5'UTR act: activates APP 5'UTR luciferase reporter. activation, % at 2 µM. hit rate 1% among 190,000. SH-SY5Y APP 5'UTR luciferase reporter, luminescence; zero percent = DMSO vehicle wells;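 active = activation above a set limit, based on mean plus 3 SD of controls, cut at about 140% in these data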
STAT1 inh: reduces IFN-gamma driven STAT1 reporter signal; inhibition, % at 5.5 µM; NIH 3T3 STAT1-luciferase reporter, luminescence; hit rate 0.35% among 200,000;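 active = inhibition above a set limit, the mean inhibition across all tested compounds plus 3 SD, cut at about 34% in these data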;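 note: 0% = IFN-gamma with DMSO and 100% = IFN-gamma with 300 µM nifuroxazide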
STAT3 act-2: STAT3 activation, confirmation assay. shares compounds with STAT3 act-1. U3A STAT3-luciferase reporter, IL-6 potentiation, luminescence; U3A cells lack STAT1; 100 means same as IL-6 alone. potentiation (% of control), % at 5.7 µM. hit rate 64% among 1,200;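 active = percent activation of the STAT3 luciferase reporter above a set limit taken from the earlier primary screen, cut at about 130% in these data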;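 note: 0% = background signal of medium plus substrate and 100% = median of IL-6 with DMSO wells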
NFkB act STAT3ct: NF-kappaB activation in STAT3 activator counter-screen; AID 1309; hit rate 11% among 1,200; activation (% of control), % at 5.7 µM; shares compounds with STAT3 act-1; human cells, NF-kappaB reporter activation; in the data active = activation above about 120%;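 note: reporter induced by TNF-alpha stimulation; 100% = median of stimulated DMSO wells and 0% = no signal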
STAT1 act-2: counter-screen for STAT3 activators: STAT1 activation | shares compounds with STAT3 act-1 | NIH 3T3 STAT1-luciferase reporter, IFN-gamma, luminescence | activation (% of control), % at 5.7 µM | hit rate 13% among 1,200 | AID 1318;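 active = activation above the solvent-only control well mean plus 3 SD, set per screening run, cut at about 120% in these data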;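 note: 100% = IFN-gamma with DMSO median signal so 100% means no change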
* hit, by the source's call; / = no result shown. An excerpt weighted towards active compounds, which were near 5.1% of everything screened.

SMILES | STAT1 act-1 | NF-kB expr up | STAT3 blocker | STAT3 act-1 | APP 5'UTR act | STAT1 inh | STAT3 act-2 | NFkB act STAT3ct | STAT1 act-2
COc1cccc(OC)c1NC(=O)Cc1nn(C)c(=O)c2ccccc12 | 96.8 | 0.95 | 4.5 | 98.5 | 3.5 | 3.5 | / | / | /
Cc1onc(-c2c(F)cccc2Cl)c1C(=O)OCC(=O)c1c(N)n(C)c(=O)n(C)c1=O | 100.7 | 1.27 | -2.8 | 104.3 | -4.4 | -1.4 | / | / | /
CCn1c(CSc2ncccn2)nnc1SCC(=O)N1CCc2ccccc21 | 89.9 | 1.05 | -49.8 | 148.4* | 0.8 | 11.0 | 123.0 | 102.9 | 94.1
CC(Sc1nnc(Cc2ccc3c(c2)OCO3)o1)C(N)=O (stereo not given) | 99.5 | 1.5 | 1.7 | 101.9 | 18.7 | 0.2 | / | / | /
Clc1ccccc1OCc1nc(-c2ccc(Br)o2)no1 | 122.8 | 2.84 | -33.0 | 136.7* | 11.5 | -25.2 | 126.3 | 109.9 | 125.4*
Cn1nnc2c(NCc3ccco3)nccc21 | 94.6 | 1.26 | 10.7 | 95.3 | -1.0 | 5.9 | / | / | /
CC(Sc1n[nH]c(N)n1)C(=O)Nc1cccc(S(=O)(=O)N2CCOCC2)c1 (stereo not given) | 98.6 | 1.16 | 1.2 | 104.9 | -13.3 | 0.1 | / | / | /
COc1ccc(C(=O)NNC(=O)CCn2nnc(-c3ccc(C)cc3)n2)cc1OC | 101.6 | 1.17 | 2.4 | 99.1 | 11.0 | -3.2 | / | / | /
O=C(CSc1ncc(-c2ccccc2)n1C1CCCC1)N1CCc2ccccc21 | 98.3 | 1.04 | -47.7 | 141.3* | 9.5 | 1.9 | 123.3 | 108.2 | 95.4
CCc1ccc(N(C(=O)c2csnn2)C(C(=O)NC(C)(C)C)c2ccccn2)cc1 (stereo not given) | 119.5 | 1.7 | -37.3 | 138.7* | 5.1 | -20.9 | 134.8* | 115.7 | 120.0
N#C/C(=C\c1ccccc1[N+](=O)[O-])c1nc(C2CC2)cs1 | 106.1 | 2.82 | -47.7 | 145.8* | 18.3 | -6.8 | 154.0* | 105.9 | 109.7
O=C(CN1CCCC1)Nc1ccc(-c2nc3cc(NC(=O)CN4CCCC4)ccc3o2)cc1 | 120.7 | 0.89 | -57.5 | 150.5* | 60.0 | -22.5 | 138.1* | 130.2* | 161.1*
Cc1ccc(NC(=O)c2cnc(N3CCN(c4ccccn4)CC3)c3ccccc23)c(Br)c1 | 91.3 | 0.48 | -51.6 | 142.7* | -3.0 | 8.4 | 126.0 | 113.2 | 108.5
Fc1ccccc1C1c2[nH]c3ccccc3c2CCN1CCCn1cccn1 (stereo not given) | 104.3 | / | -44.2 | 144.0* | -6.6 | -6.6 | 132.6 | 101.7 | 93.0
CN(C)c1ccc(P(=O)(Nc2cccc(C(F)(F)F)c2)N2CCOCC2)c(NC(=O)c2cccs2)c1 (stereo not given) | 103.4 | 1.08 | -51.4 | 140.1* | -13.0 | -3.4 | 130.9 | 96.0 | 98.6
O=C1C(C=NCc2ccco2)=C(O)c2ccccc21 | 118.8 | 1.86 | -40.8 | 141.4* | 97.7 | -19.5 | 186.8* | 134.9* | 164.4*
O=C(Nc1ccccc1O)c1nc(Cl)ccc1Cl | 91.3 | 1.03 | -58.3 | 155.9* | 40.6 | 9.2 | 171.1* | 105.7 | 97.7
Cn1ncc2c1ncn1nc(COc3ccc4ccccc4c3)nc21 | 103.6 | 0.9 | 9.5 | 98.1 | -6.9 | -4.0 | / | / | /
Cc1ccc(C)c(/C=N/Nc2ccccn2)c1 | 125.4 | 1.62 | -48.9 | 140.3* | 21.7 | -27.4 | 126.6 | 105.8 | 127.6*
Cn1c(C(=O)c2ccccc2[N+](=O)[O-])nc2ccccc21 | 105.7 | 0.99 | -49.1 | 144.9* | -6.4 | -5.5 | 142.4* | 96.0 | 94.1
O=c1oc2ccc3ccccc3c2cc1-c1nc2ccccc2o1 | 102.2 | / | -70.7 | 162.6* | -0.7 | -2.3 | 132.9* | 99.2 | 95.5
COC(=O)CSc1nc2ccccc2o1 | 109.9 | 0.97 | -2.6 | 105.5 | 0.4 | -10.9 | / | / | /
COc1cc(-c2nnc(CSc3nnc4nc(C)cc(C)n34)o2)cc(OC)c1OC | 101.9 | 1.01 | 5.8 | 99.1 | 0.5 | -2.1 | / | / | /
